# What was measured:
# Beta-lactamase VIM-1 = Beta-lactamase VIM-1 (Pseudomonas aeruginosa, UniProt Q9XAY4); experiment: Inhibition of Pseudomonas aeruginosa VIM-1 beta-lactamase after 10 mins
# Method in brief: (§1)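 Zn2+-removal inactivation of purified VIM-1 or VIM-13, tested with varied concentrations of EDTA, dipicolinic acid or 1,10-o-phenanthroline. Enzyme and chelator were incubated 10 min at 20°C in 50 mM HEPES pH 7.5 with 20 μg/ml BSA, then 100 μM imipenem hydrolysis was measured as the reporter. IC50 is the chelator level halving hydrolytic activity.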
# [1] = molecular target: Class B carbapenemase VIM-13 (Pseudomonas aeruginosa, UniProt Q2HY42); experiment: Inhibition of Pseudomonas aeruginosa VIM-13 beta-lactamase after 10 mins; method in brief: as §1
# Pseudomonas aeruginosa [2] = experiment: Antimicrobial activity against Pseudomonas aeruginosa isolate PA-SL2 harboring blaVIM-13 gene by Etest method; format: functional
# Pseudomonas aeruginosa [3] = experiment: Antimicrobial activity against Pseudomonas aeruginosa isolate PA-SD2 harboring blaVIM-1 gene by Etest method; format: functional
# Pseudomonas aeruginosa [4] = experiment: Antimicrobial activity against Pseudomonas aeruginosa PAO1 by Etest method; format: functional
# Escherichia coli [5] = experiment: Antimicrobial activity against Escherichia coli XL1-Blue harboring pUCP carrying VIM-1 gene by Etest method; format: functional
# Method in brief: (§2)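 Etest MICs of piperacillin, piperacillin-tazobactam, ceftazidime, cefepime, cefotaxime, aztreonam, imipenem and meropenem, run per manufacturer's recommendations. Strains were E. coli XL1-Blue or P. aeruginosa PAO1 carrying pUCP24-derived plasmids with blaVIM-1 or blaVIM-13 (cloned by EcoRI) inserted in the lacZ-promoter orientation. E. coli transformants were selected on 10 μg/ml gentamicin MacConkey agar; PAO1 electroporants were selected on 50 μg/ml gentamicin LB agar.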
# Escherichia coli [6] = experiment: Antimicrobial activity against Escherichia coli XL1-Blue harboring pUCP carrying VIM-13 gene by Etest method; format: functional; method in brief: as §2
# Pseudomonas aeruginosa [7] = experiment: Antimicrobial activity against Pseudomonas aeruginosa PAO1 harboring pUCP carrying VIM-1 gene by Etest method; format: functional; method in brief: as §2
# Pseudomonas aeruginosa [8] = experiment: Antimicrobial activity against Pseudomonas aeruginosa PAO1 harboring pUCP carrying VIM-13 gene by Etest method; format: functional; method in brief: as §2
# Escherichia coli [9] = experiment: Antimicrobial activity against Escherichia coli XL1-Blue by Etest method; format: functional
# Escherichia coli [10] = experiment: Antimicrobial activity against Escherichia coli XL1-Blue harboring pGEM-T carrying aacA4 Ala108Thr mutant gene by Etest method; format: functional
# Escherichia coli [11] = experiment: Antimicrobial activity against Escherichia coli XL1-Blue harboring pGEM-T carrying aacA4 gene by Etest method; format: functional
# [12] = tested on: CC1(C)S[C@@H]2[C@H](NC(=O)[C@H](N)c3ccccc3)C(=O)N2[C@H]1C(=O)O; experiment: (§3) Activity of Pseudomonas aeruginosa VIM-1 beta-lactamase
# Method in brief: (§4)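 GST-fused VIM-1 lacking signal peptide, purified, dialyzed in 50 mM HEPES pH 7.5 with 50 μM ZnSO4. Beta-lactam hydrolysis followed spectrophotometrically at 25°C in 50 mM HEPES pH 7.5, 50 μM ZnSO4, 20 μg/ml BSA.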
# [13] = tested on: CO/N=C(\C(=O)N[C@@H]1C(=O)N2C(C(=O)O)=C(COC(N)=O)CS[C@H]12)c1ccco1; experiment: as §3; method in brief: as §4
# [14] = tested on: CC1(C)S[C@@H]2[C@H](NC(=O)Cc3ccccc3)C(=O)N2[C@H]1C(=O)O; experiment: as §3; method in brief: as §4
# [15] = tested on: CO/N=C(\C(=O)N[C@@H]1C(=O)N2C(C(=O)O)=C(COC(C)=O)CS[C@H]12)c1csc(N)n1; experiment: as §3; method in brief: as §4
# [16] = tested on: C[C@@H](O)[C@H]1C(=O)N2C(C(=O)O)=C(S[C@@H]3CN[C@H](C(=O)N(C)C)C3)[C@H](C)[C@H]12; experiment: as §3; method in brief: as §4
# [17] = tested on: CC(C)(O/N=C(\C(=O)N[C@@H]1C(=O)N2C(C(=O)[O-])=C(C[n+]3ccccc3)CS[C@H]12)c1csc(N)n1)C(=O)O; experiment: as §3; method in brief: as §4
# [18] = tested on: CCN1CCN(C(=O)N[C@@H](C(=O)N[C@@H]2C(=O)N3[C@@H]2SC(C)(C)[C@@H]3C(=O)O)c2ccccc2)C(=O)C1=O; experiment: as §3; method in brief: as §4
# [19] = tested on: CC(=O)OCC1=C(C(=O)O)N2C(=O)[C@@H](NC(=O)Cc3cccs3)[C@H]2SC1; experiment: as §3; method in brief: as §4
# [20] = tested on: CC1(C)S[C@@H]2[C@H](NC(=O)[C@H](N)c3ccccc3)C(=O)N2[C@H]1C(=O)O; experiment: (§5) Ratio of Kcat to Km for Pseudomonas aeruginosa VIM-1 beta-lactamase; method in brief: as §4
# [21] = tested on: C[C@@H](O)[C@H]1C(=O)N2C(C(=O)O)=C(S[C@@H]3CN[C@H](C(=O)N(C)C)C3)[C@H](C)[C@H]12; experiment: as §5; method in brief: as §4
# [22] = tested on: CC(C)(O/N=C(\C(=O)N[C@@H]1C(=O)N2C(C(=O)[O-])=C(C[n+]3ccccc3)CS[C@H]12)c1csc(N)n1)C(=O)O; experiment: as §5; method in brief: as §4
# [23] = tested on: CCN1CCN(C(=O)N[C@@H](C(=O)N[C@@H]2C(=O)N3[C@@H]2SC(C)(C)[C@@H]3C(=O)O)c2ccccc2)C(=O)C1=O; experiment: as §5; method in brief: as §4
# [24] = tested on: CC(=O)OCC1=C(C(=O)O)N2C(=O)[C@@H](NC(=O)Cc3cccs3)[C@H]2SC1; experiment: as §5; method in brief: as §4
compound,measurement,setting,value
O=C(O)c1cccc(C(=O)O)n1 [DIPICOLINIC ACID],IC50,Beta-lactamase VIM-1,41.6 µM
same,IC50,[1],48 µM
C[C@@H](O)[C@H]1C(=O)N2C(C(=O)O)=C(S[C@@H]3CN[C@H](C(=O)N(C)C)C3)[C@H](C)[C@H]12 [MEROPENEM],MIC,Pseudomonas aeruginosa [2],12 µg/mL
same,MIC,Pseudomonas aeruginosa [3],> 32 µg/mL
same,MIC,Pseudomonas aeruginosa [4],0.38 µg/mL
same,MIC,Escherichia coli [5],0.25 µg/mL
same,MIC,Escherichia coli [6],0.19 µg/mL
same,MIC,Pseudomonas aeruginosa [7],> 32 µg/mL
same,MIC,Pseudomonas aeruginosa [8],> 32 µg/mL
same,MIC,Escherichia coli [9],0.064 µg/mL
NCC[C@H](O)C(=O)N[C@@H]1C[C@H](N)[C@@H](O[C@H]2O[C@H](CN)[C@@H](O)[C@H](O)[C@H]2O)[C@H](O)[C@H]1O[C@H]1O[C@H](CO)[C@@H](O)[C@H](N)[C@H]1O [AMIKACIN],MIC,Escherichia coli [10],0.75 µg/mL
same,MIC,Pseudomonas aeruginosa [2],16 µg/mL
same,MIC,Pseudomonas aeruginosa [3],3 µg/mL
same,MIC,Escherichia coli [11],0.75 µg/mL
same,MIC,Escherichia coli [9],0.75 µg/mL
c1cnc2c(c1)ccc1cccnc12 [PHENANTHROLINE],IC50,Beta-lactamase VIM-1,73 µM
same,IC50,[1],69.3 µM
Beta-lactamase VIM-1 (Pseudomonas aeruginosa) (from UniProt Q9XAY4),Km,[12],1740 µM
same,kcat,[12],307 s⁻¹
same,Km,[13],148 µM
same,kcat,[13],239 s⁻¹
same,Km,[14],1300 µM
same,kcat,[14],418 s⁻¹
same,Km,[15],285 µM
same,kcat,[15],204 s⁻¹
same,Km,[16],72 µM
same,kcat,[16],20 s⁻¹
same,Km,[17],1130 µM
same,kcat,[17],42 s⁻¹
same,Km,[18],1380 µM
same,kcat,[18],374 s⁻¹
same,Km,[19],135 µM
same,kcat,[19],449 s⁻¹
same,kcat/Km,[20],180000 M⁻¹ s⁻¹
same,kcat/Km,[21],280000 M⁻¹ s⁻¹
same,kcat/Km,[22],3.7 M⁻¹ s⁻¹
same,kcat/Km,[23],270000 M⁻¹ s⁻¹
same,kcat/Km,[24],3.3e+06 M⁻¹ s⁻¹
O=C(O)c1cn(C2CC2)c2cc(N3CCNCC3)c(F)cc2c1=O [CIPROFLOXACIN],MIC,Escherichia coli [10],0.064 µg/mL
same,MIC,Pseudomonas aeruginosa [2],> 32 µg/mL
same,MIC,Pseudomonas aeruginosa [3],> 32 µg/mL
same,MIC,Escherichia coli [11],0.064 µg/mL
same,MIC,Escherichia coli [9],0.064 µg/mL
CO/N=C(\C(=O)N[C@@H]1C(=O)N2C(C(=O)[O-])=C(C[N+]3(C)CCCC3)CS[C@H]12)c1csc(N)n1,MIC,Pseudomonas aeruginosa [2],32 µg/mL
same,MIC,Pseudomonas aeruginosa [3],> 256 µg/mL
same,MIC,Pseudomonas aeruginosa [4],1 µg/mL
same,MIC,Escherichia coli [5],12 µg/mL
same,MIC,Escherichia coli [6],1 µg/mL
same,MIC,Pseudomonas aeruginosa [7],> 256 µg/mL
same,MIC,Pseudomonas aeruginosa [8],64 µg/mL
same,MIC,Escherichia coli [9],0.19 µg/mL
C[C@H]1[C@H](NC(=O)/C(=N\OC(C)(C)C(=O)O)c2csc(N)n2)C(=O)N1S(=O)(=O)O [AZTREONAM],MIC,Pseudomonas aeruginosa [2],4 µg/mL
same,MIC,Pseudomonas aeruginosa [3],24 µg/mL
same,MIC,Pseudomonas aeruginosa [4],1 µg/mL
same,MIC,Escherichia coli [5],0.125 µg/mL
same,MIC,Escherichia coli [6],0.125 µg/mL
same,MIC,Pseudomonas aeruginosa [7],1.5 µg/mL
same,MIC,Pseudomonas aeruginosa [8],1.5 µg/mL
same,MIC,Escherichia coli [9],0.19 µg/mL
